Reference: article PMC3758425 (Biochemistry, 2013)
Entries after “also recorded” stand apart in the source; their conditions may differ.

Columns and labels:
[1] = ref [36]; cited from earlier work
CaM = conditions: non-acetylated α-syn, cited from earlier work
apo-CaM = conditions: non-acetylated α-syn; ref [28], [29]; cited from earlier work
[2] = target: holo-CaM (Ca-bound human calmodulin) (Homo sapiens, UniProt P0DP23); assay: NMR titration; conditions: compared with literature membrane binding, [55], [56]
Method in brief: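 Human CaM was expressed in E. coli and purified, ¹⁵N-labelled, holo form, held constant at 100 μM. It was titrated with N-acetylated α-syn, as the 1–19 peptide or the full-length protein, in 50 mM MES, 100 mM NaCl, 3 mM CaCl₂, pH 6.4, 5% D₂O. Amide shifts were read by ¹⁵N HSQC at 800 MHz, 310 K. Ten amides were scaled to one reference residue and fitted globally to a two-state 1:1 model.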

[3] = non-acetylated form; ref [28]; cited from earlier work

- binding constant to holo-CaM relative to membranes containing anionic lipids [2]: comparable
Substance: α-syn: Full-length non-acetylated α-syn expressed in E. coli
- affinity for negatively charged membranes, effect of N-terminal acetylation [1]: N-terminal acetylation increases its affinity for negatively charged membranes
- binding affinity (two earlier studies) (CaM; ref [28], [29]): submicromolar range
- Kd (CaM; read-out: dissociation constant (later study), ref [30]): ~10 µM
- interaction with apo-CaM in earlier studies (apo-CaM): There is disagreement whether apo-CaM can interact with α-syn; also recorded: one report seeing interaction only in the presence of calcium-bound (holo-) CaM whereas the other observed little difference between the two forms
- competition of CaM with membrane for α-syn binding [3]: CaM can compete with the membrane for α-syn binding
